Compound activity deposited in PubChem BioAssay by The Scripps Research Institute Molecular Screening Center.
This is a sample that favours compounds with a hit; in the whole collection about 2.3% have one here.
GSTO1 inh: GSTO1 inhibition, counter-screen for RBBP9 inhibitors; P78417; recombinant GSTO1, activity-based probe fluorescence polarization; inhibition, % at 5.96 µM; hit rate 1.1% among 300,000; AID 1974;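 active means inhibition above the campaign mean inhibition plus 3 SD, cut at about 35% in these data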
Fam108B inh: counter-screen for RBBP9 inhibitors: inhibitors of mouse Fam108B; inhibition, % at 9.51 µM; hit rate 0.33% among 300,000; AID 1947; recombinant Fam108B, FP-Rh probe fluorescence polarization;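 active means inhibition above the screen mean inhibition plus 3 SD, computed separately per campaign, cut at about 18% in these data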;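 further: inhibitors lower polarization as less probe binds the enzyme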
RBBP9 inh: human RBBP9 hydrolase inhibition; O75884; inhibition, % at 7.94 µM; recombinant RBBP9, FP-Rh probe fluorescence polarization; hit rate 0.2% among 220,000;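 active means inhibition above the campaign mean of all tested compounds plus 3 SD, cut at about 14% in these data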
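Test system: recombinant human RBBP9; Timing: 30 min then 45 min, 25 °C; Detection: fluorescence polarization; Control set: RBBP9 with DMSO as uninhibited control, no-protein wells as full inhibition; Compound dosing: one concentration, 7.94 µM nominal, 0.794% DMSO; Probe or stimulus: FP-Rh activity-based probe, 375 nM before mixing.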
PRMT1 inh: PRMT1 (human) inhibition, primary screen; AID 652257; Q99873; recombinant PRMT1, activity-based probe fluorescence polarization; inhibition, % at 2.79 µM; hit rate 1.3% among 370,000;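 active means inhibition above about 21% made by adding two undisclosed values, limit read from the data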
PME-1 inh: blocks human protein phosphatase methylesterase 1 | inhibition, % at 5.9 µM | recombinant PME-1, FP-Rh probe fluorescence polarization | AID 2130 | hit rate 0.53% among 320,000;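 active means inhibition above the campaign mean of all compounds plus 3 SD, cut at about 26% in these data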;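 further: competitive labeling of PME-1 active site by serine hydrolase directed probe; inhibitors block probe labeling so polarization falls and inhibition rises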
PAD4 FP inh: blocks human protein arginine deiminase 4 | Q9UM07 | AID 485272 | recombinant PAD4, RCA probe fluorescence polarization | inhibition, % at 6.36 µM | hit rate 0.41% among 330,000;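 active means percent inhibition above a cutoff equal to the mean of all tested compounds plus 3 SD, cut at about 15% in these data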
Target sequence (Q9UM07 whole entry, looked up): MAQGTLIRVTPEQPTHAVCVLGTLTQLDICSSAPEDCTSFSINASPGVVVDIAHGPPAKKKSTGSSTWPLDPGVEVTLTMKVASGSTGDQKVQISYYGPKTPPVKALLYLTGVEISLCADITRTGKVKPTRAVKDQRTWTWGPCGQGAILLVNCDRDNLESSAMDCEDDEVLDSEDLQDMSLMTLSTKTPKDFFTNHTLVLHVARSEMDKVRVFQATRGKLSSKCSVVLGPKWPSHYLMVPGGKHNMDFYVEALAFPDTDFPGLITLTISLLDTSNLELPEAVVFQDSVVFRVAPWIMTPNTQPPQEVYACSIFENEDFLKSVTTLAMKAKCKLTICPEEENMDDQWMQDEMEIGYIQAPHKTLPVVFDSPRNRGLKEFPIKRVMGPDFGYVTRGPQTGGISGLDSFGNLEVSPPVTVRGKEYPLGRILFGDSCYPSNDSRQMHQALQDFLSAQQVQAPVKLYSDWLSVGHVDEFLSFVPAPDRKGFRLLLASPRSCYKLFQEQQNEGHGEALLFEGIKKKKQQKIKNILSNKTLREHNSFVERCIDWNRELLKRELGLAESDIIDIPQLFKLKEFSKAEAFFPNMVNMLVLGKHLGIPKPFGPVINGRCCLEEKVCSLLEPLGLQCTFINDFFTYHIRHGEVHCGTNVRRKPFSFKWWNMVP
PRMT1 confirm: confirmation of human PRMT1 inhibitors; shares compounds with PRMT1 inh; recombinant His-PRMT1, activity-based probe fluorescence polarization; inhibition, % at 2.79 µM; hit rate 42% among 3,300;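 active means mean inhibition across replicates above the hit cutoff derived for the earlier primary screen, cut at about 22% in these data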
A number is an active result.

What do the screens show for `COC(=O)/C(=C/Nc1ccccc1)[N+](=O)[O-]`?
GSTO1 inh: inactive; Fam108B inh: inactive; RBBP9 inh: inactive; PRMT1 inh: inactive; PME-1 inh: inactive; PAD4 FP inh: inactive

How did COc1ccc(CCNC2CC(=O)N(CCc3ccccc3)C2=O)cc1OC (stereo not drawn) do in these assays?
GSTO1 inh: inactive; Fam108B inh: inactive; RBBP9 inh: inactive; PRMT1 inh: 41.7; PME-1 inh: inactive; PAD4 FP inh: inactive; PRMT1 confirm: inactive

Results for NC(=O)c1ccsc1NC(=O)CSc1n[nH]c(N)n1 ?
PRMT1 inh: inactive; PAD4 FP inh: inactive

Results for CC(=O)c1cc(C#N)c(Oc2ccccc2)nc1C ?
GSTO1 inh: inactive; Fam108B inh: inactive; RBBP9 inh: inactive; PRMT1 inh: inactive; PME-1 inh: inactive; PAD4 FP inh: inactive

What do the screens show for `Cc1nnc(SCC(=O)NC(=O)NC(C)C)s1`?
GSTO1 inh: inactive; Fam108B inh: inactive; RBBP9 inh: inactive; PRMT1 inh: inactive; PME-1 inh: inactive; PAD4 FP inh: inactive

Results for NC1=NC(=O)CC(C(=O)Nc2cccc3ccccc23)S1 (stereo not drawn) ?
GSTO1 inh: inactive; Fam108B inh: inactive; RBBP9 inh: inactive; PME-1 inh: inactive; PAD4 FP inh: inactive

Results for Cc1ccc(-n2nnnc2C(Cl)(Cl)c2nnnn2-c2ccc(C)cc2)cc1 ?
GSTO1 inh: inactive; Fam108B inh: inactive; RBBP9 inh: inactive; PRMT1 inh: 47.8; PME-1 inh: inactive; PAD4 FP inh: inactive; PRMT1 confirm: 90.2

What do the screens show for `CCCCCC(=O)Nc1cc(S(=O)(=O)N2CCCCC2)ccc1N1CCCCC1`?
PRMT1 inh: inactive

What do the screens show for `COc1ccc(S(=O)(=O)N2CCOCC2)cc1NC(=O)CSc1nnc(C2CC2)n1C1CC1`?
PRMT1 inh: 39.9; PME-1 inh: inactive; PAD4 FP inh: inactive; PRMT1 confirm: inactive

How did O=C(O)C(Cc1ccccc1)N1C(=O)C=CC1=O (stereo not drawn) do in these assays?
PRMT1 inh: 52.5; PRMT1 confirm: 64.4

What do the screens show for `CCCCN1Cc2c(nc3cc(-c4ccco4)[nH]n3c2=O)C1=O`?
GSTO1 inh: inactive; Fam108B inh: inactive; RBBP9 inh: inactive; PRMT1 inh: 55.6; PME-1 inh: inactive; PAD4 FP inh: inactive; PRMT1 confirm: inactive

What do the screens show for `O=C(C1=NN[C@@H]2C(=O)N(c3cccc(F)c3)C(=O)[C@H]12)c1cnccn1`?
GSTO1 inh: inactive; Fam108B inh: inactive; RBBP9 inh: inactive; PRMT1 inh: 36; PME-1 inh: inactive; PAD4 FP inh: inactive; PRMT1 confirm: inactive

How did CCc1ccc(NC2CC(=O)N(CCc3ccc(OC)c(OC)c3)C2=O)cc1 (stereo not drawn) do in these assays?
GSTO1 inh: inactive; Fam108B inh: inactive; RBBP9 inh: inactive; PRMT1 inh: inactive; PME-1 inh: inactive; PAD4 FP inh: inactive

What do the screens show for `Clc1ccc(Cl)c(-c2nn3c(COc4ccccc4)nnc3s2)c1`?
GSTO1 inh: inactive; Fam108B inh: inactive; RBBP9 inh: inactive; PRMT1 inh: 28.5; PME-1 inh: inactive; PAD4 FP inh: inactive; PRMT1 confirm: inactive

What do the screens show for `Cc1cc(SCC2=NNC(=O)C2)c(Cl)cc1Cl`?
GSTO1 inh: inactive; Fam108B inh: inactive; RBBP9 inh: inactive; PRMT1 inh: inactive; PME-1 inh: inactive; PAD4 FP inh: inactive

Results for C/C=C\C=C/C(=O)Nc1cccc(C2=NOC3(C2)C[C@H](C(N)=O)N(C(=O)Cc2ccc([N+](=O)[O-])cc2)C3)c1 (stereo partly drawn) ?
GSTO1 inh: inactive; Fam108B inh: inactive; PRMT1 inh: 42; PME-1 inh: inactive; PAD4 FP inh: inactive; PRMT1 confirm: 52

How did COC(=O)[C@@]1(C(C)C)N=C(c2cc(OC)c(OC)c(OC)c2)[C@]2(O1)C(=O)Nc1ccc(F)cc12 do in these assays?
PRMT1 inh: inactive

How did O=C1OC(/C(=C\Nc2cc(Cl)ccc2O)[N+](=O)[O-])c2ccccc21 (stereo not drawn) do in these assays?
GSTO1 inh: inactive; Fam108B inh: inactive; RBBP9 inh: inactive; PRMT1 inh: 29; PME-1 inh: inactive; PAD4 FP inh: inactive; PRMT1 confirm: inactive

Results for COc1ccc(OC)c(N2C(=O)C(Cl)=C(N3CCOCC3)C2=O)c1 ?
GSTO1 inh: inactive; Fam108B inh: inactive; RBBP9 inh: inactive; PRMT1 inh: inactive; PME-1 inh: inactive; PAD4 FP inh: inactive

Results for O=C(C1CCN(C2CC(=O)N(c3ccc(F)cc3)C2=O)CC1)N1CCOCC1 (stereo not drawn) ?
GSTO1 inh: inactive; Fam108B inh: inactive; RBBP9 inh: inactive; PRMT1 inh: 46; PME-1 inh: inactive; PAD4 FP inh: inactive; PRMT1 confirm: inactive

How did Cc1ccsc1/C=C/C1=Cc2c(sc(NC(=O)CSc3n[nH]c(N)n3)c2C#N)C(C)(C)C1 do in these assays?
GSTO1 inh: inactive; Fam108B inh: inactive; RBBP9 inh: inactive; PRMT1 inh: 41; PME-1 inh: inactive; PAD4 FP inh: inactive; PRMT1 confirm: inactive

What do the screens show for `c1ccc(CN2CCC3(CC2)Nc2ccccc2S3)cc1`?
GSTO1 inh: inactive; Fam108B inh: inactive; RBBP9 inh: inactive; PRMT1 inh: 54.4; PME-1 inh: inactive; PAD4 FP inh: inactive; PRMT1 confirm: inactive

Results for COC(=O)c1ccccc1NC(=O)CSc1nnc(-c2ccncc2)o1 ?
GSTO1 inh: inactive; Fam108B inh: inactive; RBBP9 inh: inactive; PRMT1 inh: 33.9; PME-1 inh: inactive; PAD4 FP inh: inactive; PRMT1 confirm: 45.1

What do the screens show for `COc1ccc(N=C2NC(=O)/C(=C/c3ccc(O)c(OC)c3)S2)cc1`?
GSTO1 inh: inactive; Fam108B inh: inactive; RBBP9 inh: inactive; PRMT1 inh: inactive; PME-1 inh: inactive; PAD4 FP inh: inactive

Results for CC(C)(C)n1nnnc1CN1C2CCC1CC(NC(=O)Nc1ccccc1)C2 (stereo not drawn) ?
GSTO1 inh: inactive; Fam108B inh: inactive; RBBP9 inh: inactive; PRMT1 inh: inactive; PME-1 inh: inactive; PAD4 FP inh: inactive

Results for CCc1ccc(N2C(=O)CC(N3CCC(C(=O)OC)CC3)C2=O)cc1 (stereo not drawn) ?
GSTO1 inh: inactive; Fam108B inh: inactive; RBBP9 inh: inactive; PRMT1 inh: 44; PME-1 inh: inactive; PAD4 FP inh: inactive; PRMT1 confirm: inactive

Results for CCc1ccc(CN2CCCC(C(=O)N3CCCCC3)C2)cc1 (stereo not drawn) ?
GSTO1 inh: inactive; Fam108B inh: inactive; PRMT1 inh: inactive; PME-1 inh: inactive; PAD4 FP inh: inactive

How did COc1ccc(NC(=O)CSc2ccc3c4c(cccc24)C(=O)c2ccccc2-3)cc1 do in these assays?
GSTO1 inh: inactive; Fam108B inh: inactive; RBBP9 inh: inactive; PRMT1 inh: inactive; PME-1 inh: inactive; PAD4 FP inh: inactive

What do the screens show for `COc1cc(C(=S)N2CCCCC2)ccc1OCC(=O)Nc1ccc(F)cc1`?
GSTO1 inh: inactive; Fam108B inh: inactive; PRMT1 inh: inactive; PME-1 inh: inactive; PAD4 FP inh: inactive

What do the screens show for `COc1cccc(-c2cc3nc(-c4ccco4)cc(N4CCN(C(C)=O)CC4)n3n2)c1`?
PRMT1 inh: 50; PRMT1 confirm: inactive

What do the screens show for `CC(C)c1ccc(/C=N/n2c(COc3ccccc3)n[nH]c2=S)cc1`?
GSTO1 inh: inactive; Fam108B inh: inactive; PRMT1 inh: 30.9; PME-1 inh: inactive; PAD4 FP inh: inactive; PRMT1 confirm: inactive
